One experiment concerns Monkey. Kind of experiment: Inhibition of Sidman avoidance in squirrel monkeys after the compound administered through perorally. It is filed as functional. Conditions: in Saimiri, po. The essentials:
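Oral dosing in squirrel monkeys trained on continuous (Sidman) avoidance responding. ED50 reported ± SEM.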

For experiment [1], the target named is T1, Adrenergic receptor alpha-1 (Rattus norvegicus, UniProt P15823+P23944+P43140).
T1 sequence (P15823 whole entry): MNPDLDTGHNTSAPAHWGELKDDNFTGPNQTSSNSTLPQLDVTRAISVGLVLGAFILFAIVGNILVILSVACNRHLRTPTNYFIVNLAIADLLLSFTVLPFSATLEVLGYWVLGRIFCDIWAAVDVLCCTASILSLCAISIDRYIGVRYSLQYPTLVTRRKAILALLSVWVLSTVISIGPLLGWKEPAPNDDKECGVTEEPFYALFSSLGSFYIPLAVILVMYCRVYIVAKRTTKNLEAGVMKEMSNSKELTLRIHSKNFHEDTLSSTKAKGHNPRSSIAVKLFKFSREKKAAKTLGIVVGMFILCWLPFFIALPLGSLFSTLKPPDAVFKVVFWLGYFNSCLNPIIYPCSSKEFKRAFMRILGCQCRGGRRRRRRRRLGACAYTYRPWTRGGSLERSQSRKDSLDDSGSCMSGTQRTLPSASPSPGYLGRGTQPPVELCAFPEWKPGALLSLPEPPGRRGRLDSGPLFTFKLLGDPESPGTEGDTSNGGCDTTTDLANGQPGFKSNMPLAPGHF
T1 sequence (P23944 whole entry): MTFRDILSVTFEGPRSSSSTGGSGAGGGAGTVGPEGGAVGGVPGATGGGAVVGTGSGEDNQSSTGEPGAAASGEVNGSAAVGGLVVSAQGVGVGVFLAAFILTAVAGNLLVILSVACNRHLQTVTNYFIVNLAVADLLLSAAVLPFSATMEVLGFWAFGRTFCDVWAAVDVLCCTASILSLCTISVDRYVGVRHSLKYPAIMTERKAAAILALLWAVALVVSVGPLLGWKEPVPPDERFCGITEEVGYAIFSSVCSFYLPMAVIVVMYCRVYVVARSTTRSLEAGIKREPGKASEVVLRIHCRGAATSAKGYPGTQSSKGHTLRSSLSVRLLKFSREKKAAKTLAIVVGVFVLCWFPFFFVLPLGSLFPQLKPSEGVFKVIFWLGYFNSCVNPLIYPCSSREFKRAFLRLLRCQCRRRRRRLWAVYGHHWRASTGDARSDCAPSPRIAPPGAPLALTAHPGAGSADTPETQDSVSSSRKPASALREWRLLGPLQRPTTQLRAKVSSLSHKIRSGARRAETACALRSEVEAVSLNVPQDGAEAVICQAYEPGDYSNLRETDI
T1 sequence (P43140 whole entry): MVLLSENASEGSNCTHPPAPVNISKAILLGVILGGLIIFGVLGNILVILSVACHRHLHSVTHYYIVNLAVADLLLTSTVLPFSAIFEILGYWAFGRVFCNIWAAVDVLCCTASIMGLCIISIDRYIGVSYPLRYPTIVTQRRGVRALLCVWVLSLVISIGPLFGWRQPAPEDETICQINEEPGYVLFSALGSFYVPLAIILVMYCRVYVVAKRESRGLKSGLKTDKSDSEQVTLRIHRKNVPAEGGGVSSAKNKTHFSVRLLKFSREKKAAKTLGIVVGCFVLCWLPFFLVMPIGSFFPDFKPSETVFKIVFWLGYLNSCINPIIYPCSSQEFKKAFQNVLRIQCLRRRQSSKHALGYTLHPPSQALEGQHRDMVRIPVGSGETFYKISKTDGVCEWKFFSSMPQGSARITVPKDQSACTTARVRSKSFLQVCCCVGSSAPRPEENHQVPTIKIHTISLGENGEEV
Description: Displacement of [3H]WB-4101 from alpha-1 adrenergic receptor in rat brain. It is filed as tissue-based. The gist of the method: (§1)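 Rat brain radioligand displacement binding. IC50 values (μM) were derived by nonlinear regression from four or five concentrations of compound.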

The test system of experiment [2] is Rattus norvegicus. Description: Inhibition of locomotion in rats after the compound administered through perorally. It is filed as functional. Conditions: po. The essentials:
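Oral dosing in rats, with spontaneous locomotor activity scored alongside ataxia. ED50 reported ± SEM.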

A further experiment deals with T2, Adenosine receptor A1 (Rattus norvegicus, UniProt P25099).
T2 sequence (P25099 whole entry): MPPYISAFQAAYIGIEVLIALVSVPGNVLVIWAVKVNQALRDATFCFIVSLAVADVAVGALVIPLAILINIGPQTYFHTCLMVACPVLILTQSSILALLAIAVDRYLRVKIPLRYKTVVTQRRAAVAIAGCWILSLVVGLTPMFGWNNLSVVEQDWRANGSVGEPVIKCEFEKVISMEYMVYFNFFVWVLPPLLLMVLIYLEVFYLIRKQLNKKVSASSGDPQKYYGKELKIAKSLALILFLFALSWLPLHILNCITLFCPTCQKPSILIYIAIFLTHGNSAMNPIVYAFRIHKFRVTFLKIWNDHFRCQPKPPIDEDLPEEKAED
Description: Displacement of [3H]CHA (N6-Cyclohexyl adenosine) from adenosine A1 receptor in rat brain. It is filed as tissue-based. The gist of the method: as §1
Background: Displacement assays read how much labelled ligand stays bound in the presence of the test substance.

The target of a further experiment is D(1A) dopamine receptor (Rattus norvegicus, UniProt P18901). Kind of experiment: Displacement of [3H]cis-flupenthixol from Dopamine receptor D1 in rat brain. It is filed as tissue-based.
Sequence of D(1A) dopamine receptor (P18901 whole entry): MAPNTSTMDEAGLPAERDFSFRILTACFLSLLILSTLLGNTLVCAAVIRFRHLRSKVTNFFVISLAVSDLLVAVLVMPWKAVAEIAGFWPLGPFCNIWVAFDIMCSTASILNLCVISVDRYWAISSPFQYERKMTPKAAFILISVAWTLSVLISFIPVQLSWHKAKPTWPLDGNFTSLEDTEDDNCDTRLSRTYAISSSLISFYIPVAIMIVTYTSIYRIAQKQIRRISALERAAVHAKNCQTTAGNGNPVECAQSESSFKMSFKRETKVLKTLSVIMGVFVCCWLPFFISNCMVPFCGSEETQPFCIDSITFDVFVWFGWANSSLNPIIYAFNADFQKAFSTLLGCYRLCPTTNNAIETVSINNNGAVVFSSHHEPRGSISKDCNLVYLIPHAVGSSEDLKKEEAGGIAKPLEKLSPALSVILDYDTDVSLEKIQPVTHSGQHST
Experiment [3] concerns the target Beta-1 adrenergic receptor (Rattus norvegicus, UniProt P18090). Kind of experiment: Displacement of [3H]DHA (Dihydroalprenolol) from beta-1 adrenergic receptor in rat brain. It is filed as tissue-based. The essentials:
as §1

Experiment [4] deals with Serotonin 1 (5-HT1) receptor (Rattus norvegicus, UniProt P28564+P30940+P19327+P28565). Kind of experiment: Displacement of [3H]5-HT from serotonin-1 neurotransmitter receptor in rat brain. It is filed as tissue-based. The essentials:
as §1

Experiment [5] has as its target Beta-2 adrenergic receptor (Rattus norvegicus, UniProt P10608). Description: Displacement of [3H]DHA (Dihydroalprenolol) from beta-2 adrenergic receptor in rat brain. It is filed as tissue-based. The gist of the method: as §1
Experiment [6] is described as follows: Displacement of [3H]flunitrazepam from GABA-A benzodiazepine receptor of rat brain. The essentials:
as §1

For experiment [7], the system named is Rattus norvegicus. Description: Inhibition of self-stimulation in rats after the compound administered through perorally. Conditions: po. It is filed as functional. The gist of the method:
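Suppression of high base line self-stimulation in rats after oral dosing. Read-out is ED50 in mg/kg.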

The next experiment has as its system Mus musculus. Kind of experiment: Inhibition of induction of ataxia in mouse after intraperitoneal administration. It is filed as functional. The conditions noted are these: ip.
In experiment [8] the test system is Rattus norvegicus. Kind of experiment: Inhibition of Sidman avoidance in rats after peroral administration. It is filed as functional. The conditions noted are these: po. The essentials:
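Continuous (Sidman) avoidance responding in rats with oral dosing. At least three doses per drug, four animals per dose. ED50 reported ± SEM.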

In experiment [9] the target is Voltage-gated L-type calcium channel (Rattus norvegicus, UniProt P22002+Q02485+P27732). Kind of experiment: Displacement of [3H]nitrendipine from L-type [Ca2+] channel of rat brain. It is filed as tissue-based.

As usually defined, the ED50 is the midpoint of the dose-response relation. The term IC50 denotes the concentration that inhibits the measured activity by half.

Sequence of Beta-2 adrenergic receptor (P10608 whole entry): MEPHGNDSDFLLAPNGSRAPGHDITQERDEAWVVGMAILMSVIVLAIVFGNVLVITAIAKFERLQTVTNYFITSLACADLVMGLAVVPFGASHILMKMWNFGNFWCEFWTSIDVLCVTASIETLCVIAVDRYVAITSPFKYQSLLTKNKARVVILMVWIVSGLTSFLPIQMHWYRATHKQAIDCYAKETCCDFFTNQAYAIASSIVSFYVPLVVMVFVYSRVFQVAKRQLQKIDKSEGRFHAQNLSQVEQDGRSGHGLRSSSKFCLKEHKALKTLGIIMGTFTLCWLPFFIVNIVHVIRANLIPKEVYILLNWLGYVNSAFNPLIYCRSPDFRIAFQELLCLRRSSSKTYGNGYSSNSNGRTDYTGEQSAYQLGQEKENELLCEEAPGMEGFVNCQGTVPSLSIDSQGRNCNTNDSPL
Sequence of Beta-1 adrenergic receptor (P18090 whole entry): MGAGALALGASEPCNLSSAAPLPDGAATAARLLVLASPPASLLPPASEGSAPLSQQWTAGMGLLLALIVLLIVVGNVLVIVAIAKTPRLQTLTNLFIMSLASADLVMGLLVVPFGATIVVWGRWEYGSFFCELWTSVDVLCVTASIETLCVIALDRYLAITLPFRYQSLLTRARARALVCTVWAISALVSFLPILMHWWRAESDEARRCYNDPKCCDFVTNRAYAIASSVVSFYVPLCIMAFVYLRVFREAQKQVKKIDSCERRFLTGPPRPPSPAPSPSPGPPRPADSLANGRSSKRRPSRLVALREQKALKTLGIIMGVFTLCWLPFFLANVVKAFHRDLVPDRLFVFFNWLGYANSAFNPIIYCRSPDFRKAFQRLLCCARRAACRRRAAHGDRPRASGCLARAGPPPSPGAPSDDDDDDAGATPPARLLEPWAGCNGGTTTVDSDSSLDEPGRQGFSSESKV

Regarding `CCC1CN2C(C)=Nc3c(C)nn(C)c3C2=N1` (stereo not drawn), the ED50 in the experiment on Monkey was 7.25 mg/kg; in the experiment with Rattus norvegicus [2] it was 15.5 mg/kg; in the experiment on Rattus norvegicus [7], 10.8 mg/kg; with Mus musculus, more than 100 mg/kg; in the experiment on Rattus norvegicus [8] it was 19.2 mg/kg. Also, the IC50 (in experiment [1]; at Adenosine receptor A1; at D(1A) dopamine receptor; in experiment [3]; in experiment [4]; in experiment [5]) was more than 10 µM each time. The IC50 in experiment [6] was more than 1 µM; in [9], more than 10 µM.
